In all, about 370,000 compounds went through this assay and about 1,200 (0.32%) were called active.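 Rule for the calls: active = inhibition above the mean of all tested compounds plus 3 SD, set per campaign (cut at about 25% in these data); inactive = the rest.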 The entries come from a sample that favours actives as a whole.

Tyrosyl-DNA phosphodiesterase 2 (Homo sapiens), sequence (O95551 whole entry, looked up): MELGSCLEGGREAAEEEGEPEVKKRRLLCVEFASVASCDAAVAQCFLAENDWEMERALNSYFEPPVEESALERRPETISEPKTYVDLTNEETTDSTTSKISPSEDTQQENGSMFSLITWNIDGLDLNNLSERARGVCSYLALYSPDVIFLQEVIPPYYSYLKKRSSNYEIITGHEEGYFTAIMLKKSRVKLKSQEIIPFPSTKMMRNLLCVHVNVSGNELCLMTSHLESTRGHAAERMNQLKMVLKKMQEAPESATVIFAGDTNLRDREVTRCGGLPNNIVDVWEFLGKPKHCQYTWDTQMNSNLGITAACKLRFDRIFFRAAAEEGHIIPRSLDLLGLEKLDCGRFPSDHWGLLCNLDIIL

This assay addresses Tyrosyl-DNA phosphodiesterase 2 (Homo sapiens) (UniProt O95551). Nature of the assay: blockers of TDP2 phosphodiesterase activity – biochemical, epi absorbance, recombinant enzyme, primary screen (AID 720702).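 Note: 0% = DMSO with enzyme and 100% = buffer with substrate but no TDP2.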 The note with it: recombinant TDP2, T5PNP hydrolysis, p-nitrophenol absorbance 415 nm; at 12.8 µM; stronger effect = higher value. An outline of the steps:
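Assay system: recombinant human TDP2 / Reagent: T5PNP substrate at 5 mM, a TopII-DNA adduct mimic / Measured by: epi absorbance from released p-nitrophenol / Evaluation: % inhibition relative to enzyme-containing and enzyme-free wells / Control set: enzyme-free and DMSO wells / Replicates: each compound tested once, singlicate / Schedule: enzyme reaction with compound for 2 h at 37 °C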
By inhibition is commonly meant the relative decrease from the control value, in per cent. As to `COc1ccc(C2C(C#N)=C(N)Oc3n[nH]c(C)c32)cc1CN1CCN(c2ccc(F)cc2)CC1` (stereo not drawn), the inhibition was 2.94% (inactive).
As for `Cc1ccc(-n2c(SCC(=O)Nc3ccc(S(=O)(=O)Nc4nccs4)cc3)nnc2-c2ccncc2)cc1`, the figure is -0.21% (inactive); as for `CCN(CC)CCN1C(=O)C2C(C(=O)Nc3ccc(Br)cc3)C3C=CC2(O3)C1C(=O)NC1CCCCC1` (stereo not drawn), 27.5% (active); as for `C[C@H]1[C@H](NC(=O)c2cccc(N(C)C)c2)CC[C@@]23CCCN2C(=O)CCC[C@@H]13`, -4.75% (inactive).
As for `COc1ccc(S(=O)(=O)N2CCOCC2)c(C)c1C`, the figure is 0.48% (inactive).
With `O=Cc1cn(-c2ccccc2)nc1-c1ccccn1` the figure was 31.4% (active); with `Cc1cc(C)c(S(=O)(=O)c2ccc(F)cc2C)c(=O)[nH]1`, 8.26% (inactive); with `CCN1C(=O)c2cccc3c(N)ccc1c23`, 30.9% (active).
For `C=CCn1c(=S)sc2c(=O)[nH]c(C)nc21`, the inhibition was 0.69% (inactive).
For the compound `Cn1nc(N)c2ncc(C(Cl)(Cl)Cl)nc21`, the inhibition was 33.9% (active).
As for `CCOC(=O)Cn1c2c(n(-c3ccc(F)cc3)c1=O)C=C(c1ccccc1)[C@@H](C)C(C(=O)N(C)C1CCCCC1)=C2`, the figure is -5.6% (inactive); as for `Cc1ccc(-n2c(SCC(=O)Nc3ccc(S(=O)(=O)Nc4nccs4)cc3)nnc2-c2cccnc2)cc1`, -18.4% (inactive); as for `CN1c2ccc(C=O)c3c(C=O)ccc(c23)N(C)C1(C)C`, 48.6% (active).
With `O=C(NCc1ccc(Cl)cc1)C(=O)NCC1CCCN1S(=O)(=O)c1cccs1` (stereo not drawn), the inhibition is 6.77% (inactive).
For the compound `O=C(Cn1ncc2c3ccccc3n(Cc3ccccc3)c2c1=O)NCCCN1CCOCC1`, the inhibition was 12.7% (inactive).
For the compound `COC(=O)CC1CCc2cc(C)cc(C(CC(C)C)NC(=O)[C@H](CC(C)C)NC(=O)OCc3ccccc3)c2O1` (stereo partly drawn), the inhibition is -0.76% (inactive).
As for `CCc1ccc(NC2Nc3cc(C)nn3S2)cc1` (stereo not drawn), the figure is -7.9% (inactive).
Take `O=C(O)CCN(Cc1ccccc1)S(=O)(=O)c1c(Cl)cccc1Cl`: the inhibition is 15.2% (inactive).
As for `CCOC(=O)c1ccc(NC(=O)c2c(NCc3ccccc3)[nH]c(=O)[nH]c2=O)cc1`, the figure is 1.1% (inactive); as for `COc1ccc(CCC(C)N2CCc3ccccc3C2)cc1` (stereo not drawn), -2.33% (inactive); as for `Cc1[nH][nH]c(=O)c1C(c1ccc(-c2ccc(Cl)cc2)o1)c1c(C)[nH][nH]c1=O`, 30% (active).
With `CCCCC1=CC2=CC(=O)C(C)(OC(=O)CC)C(=O)C2=CN1CCCOC(C)C` (stereo not drawn) the figure was 13.3% (inactive); with `COc1ccc(CSc2nnc(SCC(=O)Nc3ccccc3C(F)(F)F)s2)cc1`, -0.45% (inactive).
As to `Cc1ccc(-n2c(COc3ccccc3)nnc2SCC(=O)Nc2ccc3c(c2)OCCO3)cc1`, the inhibition is -5.97% (inactive).
As for `CCOc1c(Br)cc(/C=C2\C(=O)N(CCC#N)N=C2C)cc1OC`, the inhibition was 59.9% (active).
As for `c1ccc(Cc2cc[n+](Cc3ccccc3)cc2)cc1`, the figure is 6.8% (inactive); as for `CCOC(=O)c1c(C)n(C)c2ccc(OC)c(NS(=O)(=O)CC)c12`, -7.66% (inactive); as for `CCN(CC(=O)NCc1cccs1)c1nnnn1-c1ccccc1`, -4.19% (inactive).
As for `COCCNC(=O)c1ccc(S(=O)(=O)c2ccc(Cl)cc2)c(NC(C)=O)c1`, the figure is 27.5% (active).
`O=C(Nc1cc(F)cc(F)c1)OC1CCC12CCC(c1ccccc1)CC2` (stereo not drawn): the inhibition is 3% (inactive).
With `O=C(Cn1cnc2ccccc2c1=O)NNC(=O)c1ccccc1F` the figure was 4.65% (inactive); with `CC1CCN(c2ccc(C(=O)O)cc2NS(=O)(=O)c2ccc(Br)s2)CC1`, 4.53% (inactive); with `Clc1ccc(C2=CSC3=Nc4cccc5cccc(c45)N23)cc1`, 65.8% (active).
With `O=C(OCC(=O)N1CCOCC1)c1ccc(N2CCOCC2)c([N+](=O)[O-])c1` the figure was -4.23% (inactive); with `CCN(CC)C(=O)[C@H]1C[C@H](CC(=O)NCC23CC4CC(CC(C4)C2)C3)C(=O)N2CCc3c([nH]c4cc(CCC(=O)N(C)C)ccc34)[C@]12C`, -4.89% (inactive).
In the case of `CCCOc1ccc(Oc2c(Cl)cnn(Cc3cccc4ccccc34)c2=O)cc1`, the inhibition is -7.56% (inactive).
As for `N#C/C(C(=S)Nc1ccccc1)=C1/NN=C(N2CCOCC2)N1c1ccccc1`, the figure is 10.7% (inactive); as for `CCOC(=O)C1=C(C)OC(N)=C(C#N)C1c1cncc(-c2ccc(F)cc2)c1` (stereo not drawn), 2.25% (inactive); as for `COC(CNC(=O)[C@H](Cc1ccccc1)NC1(C(=O)NC2CCCCC2)CCCCC1)OC`, -1.87% (inactive).
As for `Cc1nc(CNc2ncnc3ccc(-c4ccc5c(c4)OCO5)cc23)cs1`, the figure is 0.28% (inactive); as for `N[C@@H](Cc1ccccc1)C(=O)N1CCC[C@@H]1C(=O)N1CCC2CCN(S(=O)(=O)c3ccccc3)CC21` (stereo partly drawn), 2.14% (inactive).
With `COc1cc(OC)cc(C(=O)OCC(=O)Nc2sccc2C(N)=O)c1` the figure was 28.2% (active); with `O=C1CC(c2ccc3c(c2)OCO3)N=C2N(CC3CC3)C/C(=C/c3ccccc3)N12` (stereo not drawn), 7.53% (inactive); with `Nc1nc2n(n1)C(c1ccco1)CC(c1ccc(Cl)c(Cl)c1)N2` (stereo not drawn), -12.1% (inactive).
Turning to `COCCn1nnnc1C(c1cc2ccc(OC)cc2[nH]c1=O)N1CCc2ccccc2C1` (stereo not drawn), the inhibition was 41.1% (active).
For the compound `COC(=O)[C@]12C[C@H](CC(=O)N3CCOCC3)C(=O)N(Cc3ccc(Cl)cc3Cl)C1=C[C@H](COCc1ccccc1)O[C@@H]2C`, the inhibition is 12.9% (inactive).
As for `C[C@@H]1CN([C@@H](C)CO)C(=O)c2cccc(NC(=O)Nc3cccc4ccccc34)c2O[C@H]1CN(C)S(=O)(=O)c1ccccc1F`, the figure is -6.81% (inactive).
Take `Cc1ccc2nc(-c3ccc(NC(=O)CN(C)S(=O)(=O)c4ccccc4)cc3)sc2c1`: the inhibition was -18.6% (inactive).
For the compound `CC(=O)Nc1ccc(S(=O)(=O)NC(C)C(=O)OCCOc2ccc(F)cc2)cc1` (stereo not drawn), the inhibition was 3.48% (inactive).
`NC1=CC(=O)C(=O)c2cccnc21`: the inhibition is 70.4% (active).
With `O=C(NC1CCCC1)C1CSCCS(=O)(=O)N1Cc1ccccc1` (stereo not drawn) the figure was 7.85% (inactive); with `CCc1ccc(OCC(=O)OC(C)C(=O)NC2CC2)cc1` (stereo not drawn), -6.8% (inactive); with `Cc1ccsc1C(C(=O)NC1CCCCC1)N(C(=O)Cc1cccs1)C1CC1` (stereo not drawn), -13.4% (inactive).
With `COc1ccc(C)cc1NC(=S)Nc1ccccc1SC` the figure was 1.04% (inactive); with `O=C(Nc1cccc2c1CCCC2)C1CCN(C(=O)NC2CCCCC2)CC1`, 1.74% (inactive); with `CS(=O)(=O)N1CCCC(C(=O)N2CCOCC2)C1` (stereo not drawn), 7.83% (inactive).
As for `COc1ccc(C(=O)NCc2ccc(Cl)cc2)cc1S(=O)(=O)N1CCCC1`, the figure is -0.23% (inactive); as for `COCCn1nnnc1C(c1ccccc1Cl)N1CCN(c2ccccc2OC)CC1` (stereo not drawn), -10.8% (inactive); as for `CCc1ccccc1NC(=S)Nc1cc(OC)c(NC(=O)C(C)C)cc1OC`, 39.9% (active).
For the compound `Cc1ccccc1Cn1c2ccccc2c2cnn(CC(=O)NCc3ccco3)c(=O)c21`, the inhibition was 24.5% (active).
As for `O=C(NC1CCC1)c1ccc(C#CC2CC2)cn1`, the figure is 4.08% (inactive); as for `Cc1ccc(S(=O)(=O)N(CCCN(C)C)Cc2ccc3c(c2)OCO3)cc1`, 3.37% (inactive); as for `CC1(C)OC(=O)C(=CSc2ccc(C(C)(C)C)cc2)C(=O)O1`, -0.61% (inactive).
Consider `O=C1Nc2ccc([N+](=O)[O-])cc2C1=Nc1cccc(CO)c1`, for which the inhibition was 36.9% (active).
As for `COc1ccc([N+](=O)[O-])cc1C1NN=C(c2cccc3ccccc23)S1` (stereo not drawn), the figure is 3.04% (inactive); as for `c1coc(CCNc2ncnc3ccc(-c4ccc5c(c4)OCO5)cc23)c1`, 0.8% (inactive); as for `COP(=O)(O)CNC(=O)OCc1ccccc1`, -6.21% (inactive).
As for `CCOC(=O)N1CCC(NC(=O)Cc2cn(C)c3ccccc23)CC1`, the figure is -2.66% (inactive).
With `C=CCN(C)CC#Cc1ccccc1` the figure was -6.66% (inactive).
Regarding `COC1=C[C@H](C(=O)NCCNC(C)=O)[C@H](C)[C@@H](c2ccccc2)CC1=O`, the inhibition is 6.52% (inactive).
As for `C=CCN1C(=O)[C@H](CC(=O)N2CCN(C(=O)OCC)CC2)[C@@]2(C(=O)OCC)CCCC=C12`, the figure is 4.51% (inactive); as for `CCSc1nnc(SCC(=O)NNC(=O)c2ccccc2F)s1`, 24.7% (active).
As for `CCN(CC)CCCNC(=O)CCn1nc(-c2ccc(Cl)cc2)ccc1=O`, the figure is -8.35% (inactive).
With `CCOc1ccc(C(CC(=O)O)NC(=O)C23CC4CC(CC(C4)C2)C3)cc1OC` (stereo not drawn) the figure was 0.7% (inactive); with `COc1ccccc1NC(=O)C1CCCN(c2cc(C)nc3ncnn23)C1` (stereo not drawn), 2.18% (inactive); with `CCOC(=O)c1ccc(NC2Nc3cc(C)nn3S2)cc1` (stereo not drawn), 26.6% (active).
With `COc1ccccc1/C=N/N1CCN(Cc2ccccc2Cl)CC1`, the inhibition was -9.24% (inactive).
For `COc1cccc(CNC(=O)C2CCCN(c3nc4ccccc4o3)C2)c1OC` (stereo not drawn), the inhibition is -1.52% (inactive).
With `Cc1coc2c(O)cc3c(c12)OC1(N2CCCCC2)C(=O)NCCCC31` (stereo not drawn) the figure was 24.4% (inactive).
As for `Cc1cc(C)nc(SC2CCCCC2NS(=O)(=O)c2ccc(Cl)cc2)n1` (stereo not drawn), the figure is 4.56% (inactive).
With `CCCn1c2ccccc2c2cnn(CC(=O)NCCCN3CCCCC3CC)c(=O)c21` (stereo not drawn) the figure was -29.8% (inactive); with `COc1ccc2c(c1)c(=Cc1ccc(N(C)C)cc1)c1cc(-c3ccccc3)[n+](C)n12`, 28.4% (active).
Regarding `CC1(OC(=O)C2CCCC2)C(=O)C=C2C=C(c3ccc(C#N)cc3)OC=C2C1=O` (stereo not drawn), the inhibition is 0.49% (inactive).

The values are drawn from PubChem BioAssay AID720702 (The Scripps Research Institute Molecular Screening Center, 2013).
